Source: PubChem BioAssay (several laboratories)
HCV core dimer: HCV core protein dimerization inhibition; TR-FRET GST/Flag-core106 dimerization, 1536-well; inhibition, % at 5 µM; actives 0.33% (n = 300,000);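 active = inhibition above the mean of all tested compounds plus 3 SD, set per screening campaign, cut at about 45% in these data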
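System: GST/Flag-tagged HCV core106 proteins. Incubation: compound-protein-antibody incubation 4 h at 22.5 °C. Technique: HTRF with 340 nm excitation, 617/671 nm emission. Medium: KF-containing HEPES buffer, pH 7.45, DTT, CHAPS, BSA. Read-out: inhibition (%) from 671 over 617 nm ratio. Also added: Eu(K)-anti-GST 90 ng/mL plus XL665-anti-Flag 1 µg/mL.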
APOBEC3A inh: inhibitors of human APOBEC3A DNA deaminase; P31941; recombinant A3A, FAM/TAMRA ssDNA deamination fluorescence; inhibition, % at 20 µM; actives 0.41% (n = 330,000); AID 493011;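 active = at least 40% inhibition at 20 µM here, with at most 30% in a related deaminase screen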
Target sequence (P31941 whole entry, looked up): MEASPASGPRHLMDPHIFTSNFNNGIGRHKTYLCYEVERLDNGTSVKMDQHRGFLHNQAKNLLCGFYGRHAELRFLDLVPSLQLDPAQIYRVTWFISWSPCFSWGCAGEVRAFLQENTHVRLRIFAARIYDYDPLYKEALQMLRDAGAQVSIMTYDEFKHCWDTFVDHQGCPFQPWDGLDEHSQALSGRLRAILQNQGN
HCV NS3 hel inh: inhibitors of Hepatitis C virus NS3 helicase; NS3 helicase DNA unwinding, Cy5 molecular beacon fluorescence; inhibition, % at 10.9 µM; actives 0.56% (n = 290,000); AID 1800;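 active = inhibition above the mean of all tested compounds plus 3 SD, set per campaign, cut at about 35% in these data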
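System: HCV NS3 helicase fragment; control set: DMSO and thioflavine S; technique: Cy5 fluorescence at 0 and 60 min, beacon hairpin quenching; reagent: beacon DNA duplex substrate plus ATP; replicates: singlicate; schedule: 1 h reaction at 25 °C, ATP-initiated; medium: MOPS buffer pH 6.5 with MgCl2, DTT, Tween20, BSA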
PRMT1 FP inh: inhibitors of human PRMT1; inhibition, % at 2.79 µM; AID 652257; recombinant PRMT1, activity-based probe fluorescence polarization; actives 1.3% (n = 370,000); Q99873;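 active = inhibition above about 21% made by adding two undisclosed values, limit read from the data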
ABHD5 PLIN5 PPI: ABHD5-PLIN5 protein interaction inhibition; Q00G26+Q8WTS1; inhibition, % at 4 µM; Split G. princeps luciferase complementation, luminescence, 4 h; actives 0.78% (n = 360,000); AID 602281;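 active = inhibition above the mean inhibition across every tested compound plus 3 SD, cut at about 22% in these data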
A3G deaminase: APOBEC3G (human) deaminase inhibition; Q9HC16; recombinant A3G, ssDNA deamination FAM/TAMRA fluorescence; inhibition, % at 20 µM; actives 0.28% (n = 330,000); AID 493012;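 active = inhibition of at least 40% at 20 µM, with no more than 30% in the related APOBEC3A deaminase screen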
Target sequence (Q9HC16 whole entry, looked up): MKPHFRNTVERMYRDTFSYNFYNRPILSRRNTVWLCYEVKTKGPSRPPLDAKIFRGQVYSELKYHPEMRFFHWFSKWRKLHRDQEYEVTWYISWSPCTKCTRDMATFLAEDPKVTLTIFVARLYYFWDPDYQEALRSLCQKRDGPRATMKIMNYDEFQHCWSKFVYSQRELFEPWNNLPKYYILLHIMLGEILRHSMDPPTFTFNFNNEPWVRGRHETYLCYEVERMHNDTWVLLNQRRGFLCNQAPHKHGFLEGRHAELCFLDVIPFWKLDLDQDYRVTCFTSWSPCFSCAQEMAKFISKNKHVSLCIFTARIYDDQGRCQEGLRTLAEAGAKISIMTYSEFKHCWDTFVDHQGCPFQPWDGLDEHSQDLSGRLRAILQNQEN
A3A conf: APOBEC3A (human) deaminase inhibition, confirmed | inhibition, % at 20 µM | actives 63% (n = 1,400) | recombinant A3A, ssDNA deaminase UDG fluorescence assay | AID 493151 | shares compounds with APOBEC3A inh;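 active = inhibition reaching a set limit, 80% of the first screen's cutoff, at 20 µM in any replicate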
UDG A3A counter: counter-screen for APOBEC3A inhibitors: UDG | shares compounds with APOBEC3A inh | UDG counterscreen, FAM/TAMRA uracil oligo fluorescence | inhibition, % at 20 µM | 1,000 tested, under 10 active | AID 504714; call rule not given here
Hits are given with their value; 0 = inactive; - = no result given. Sampled rows, rich in hits. Any-hit rate of the full collection: about 2.9%.

SMILES | HCV core dimer | APOBEC3A inh | HCV NS3 hel inh | PRMT1 FP inh | ABHD5 PLIN5 PPI | A3G deaminase | A3A conf | UDG A3A counter
COCCNC(=O)c1c(N)[nH]c(C(=O)c2ccc(Br)cc2)c1-c1c(OC)ccc2ccccc12 | - | - | - | 0 | - | - | - | -
CC(C)(C)c1ccc(CCC2OCC(C[N+]3(C)CCOCC3)O2)cc1 (stereo not drawn) | 0 | 45 | 0 | 0 | 0 | 0 | 73 | 0
CCOc1ccc(NC(=O)C2CCCN2C(=O)Oc2ccccc2)cc1 (stereo not drawn) | 0 | 73 | 0 | 0 | 0 | 0 | 78 | 0
C[N+](C)(C)CCCN(Cc1ccc2c(c1)OCO2)C(=O)NC1CCCCC1 | 0 | 56 | 0 | 0 | 0 | 0 | 72 | 0
CC1(C)CC2CC(C)(CN2S(=O)(=O)c2cccc(C(=O)OCC(=O)NC(N)=O)c2)C1 (stereo not drawn) | 0 | 54 | - | 0 | 0 | 0 | 0 | -
Cc1cccc(C)c1NC(=S)NC(=O)c1cccc(Cl)c1 | - | - | - | 0 | 0 | - | - | -
Nc1ccn([C@@H]2O[C@H](C(=O)N3CCN(C(=O)C(F)(F)F)CC3)[C@@H](O)[C@H]2O)c(=O)n1 | - | - | - | 0 | - | - | - | -
O=c1cccc2n1Cc1cc3ccccc3nc1-2 | 0 | 49 | 0 | 0 | 0 | 0 | 0 | -
O=C(COc1ccc(Br)cc1Br)NN1C(=O)c2ccccc2C1=O | 0 | 55 | - | 0 | 0 | 0 | 11 | 0
Cc1ccc(S(=O)(=O)N2C[C@H]3C(=O)C[C@@H](c4ccccc4)N(S(C)(=O)=O)[C@H]3C[C@H]2c2ccccc2)cc1 | - | - | - | 0 | 0 | - | - | -
C/C(=N\NC(=O)c1nnn(-c2nonc2N)c1CSc1ccc(C)cc1)c1cccs1 | - | - | - | 0 | 0 | - | - | -
O=C(Cc1c[nH]c2ccccc12)N1CCN(S(=O)(=O)c2ccc(Cl)cc2)CC1 | - | 40 | - | 0 | 0 | 0 | 0 | -
COC(=O)[C@]12C[C@H](CC(=O)NCc3cccc(C(F)(F)F)c3)C(=O)N(Cc3ccccc3)C1=C[C@H](C1CCCC1)O[C@@H]2C | - | - | - | 0 | - | - | - | -
CCOc1cccc(-c2ccc3nncn3c2)c1 | - | - | - | 0 | 0 | - | - | -
CCCCC1CCC(C(=O)OC(C)C(=O)Nc2ccc(NC(C)=O)cc2)CC1 (stereo not drawn) | 0 | 49 | 0 | 0 | 0 | 0 | 0 | -
COc1ccc(OC)c(NC(=O)NNC(=O)COc2ccc(F)cc2F)c1 | 0 | 0 | 0 | 0 | 0 | 0 | - | -
CN(C)CCN1C(=O)C(=O)/C(=C(/O)c2ccccc2)C1c1ccccc1F (stereo not drawn) | 0 | 72 | 0 | 0 | 0 | 0 | 0 | 0
CC1(C)Cc2c(c(N3CCCC3)[nH]c(=S)c2C#N)CO1 | 0 | 0 | 0 | - | - | 0 | - | -
CCOC(=O)C1(Cc2cccc(Cl)c2)CCCN(C(=O)c2cnn(CC)c2)C1 (stereo not drawn) | 0 | 0 | 0 | 0 | 0 | 0 | - | -
CCN1C(=NCCCCO)N[C@@H](c2cccc(C(F)(F)F)c2)C(C(=O)OC)=C1C | 0 | 50 | 0 | 0 | 0 | 0 | 61 | 0
CCN(CC)C(=O)C1=C(C)N(Cc2ccccc2)C(=O)C(CC(=O)NCc2ccco2)C1 (stereo not drawn) | - | - | - | 0 | 0 | - | - | -
NC(=O)CC(NC(=O)c1ccc(Br)cc1)c1ccc(N2CCCCCC2)c([N+](=O)[O-])c1 (stereo not drawn) | 0 | 0 | 0 | 0 | 0 | 0 | - | -
COc1ccc(C(CNC(=O)c2cccc(S(=O)(=O)N3CCc4ccccc43)c2)N(C)C)cc1 (stereo not drawn) | - | 0 | - | 0 | 0 | 0 | - | -
COc1ccc(C(C(=O)NCCC(C)C)N(CCO)C(=O)c2snc(C(N)=O)c2N)cc1OC (stereo not drawn) | 0 | 0 | 0 | 0 | 0 | 0 | - | -
O=C1NCCN1c1ncc([N+](=O)[O-])s1 | 0 | 0 | - | 0 | 0 | 0 | - | -
SMILES | HCV core dimer | APOBEC3A inh | HCV NS3 hel inh | PRMT1 FP inh | ABHD5 PLIN5 PPI | A3G deaminase | A3A conf | UDG A3A counter
COCCN=C1N[C@@H](c2cccc(C(F)(F)F)c2)C(C(=O)OC)=C(C)N1Cc1ccccc1 | 0 | 63 | 0 | 0 | 0 | 0 | 44 | -
COC(=O)[C@]12C[C@H](CC(=O)NCCCN3CCCC3=O)C(=O)N(Cc3ccccc3)C1=C[C@H](COCc1ccccc1)O[C@@H]2C | - | - | - | 0 | - | - | - | -
COc1ccc(C(=O)OCC[N+]2(C)CCOCC2)cc1 | 0 | 61 | 0 | 0 | 0 | 0 | 73 | 0
O=C(c1ccc2c3c(cccc13)CC2)C1CCCN(Cc2cccnc2)C1 (stereo not drawn) | 0 | 0 | 0 | 0 | 0 | 0 | - | -
COc1cccc(-c2ccc3c(c2)[C@@H]2C[C@H]4[C@@H](CN2CC3)[C@H](C)ON4C)c1 | - | - | - | 0 | - | - | - | -
C=CCNC(=O)c1ccccc1NC(=O)c1ccccc1N(C)S(C)(=O)=O | 0 | 44 | 0 | 0 | 0 | 0 | 0 | -
COc1ccc(CN2CN3Cc4cc(OC)ccc4C3CS2(=O)=O)cc1 (stereo not drawn) | - | - | - | 0 | - | - | - | -
C[N+]1(CC(O)COCC2COc3ccccc3O2)CCOCC1 (stereo not drawn) | 0 | 86 | 0 | 0 | 0 | 0 | 46 | -
Cc1ccc(C)c(NC(=O)Cn2cc(C(=O)C3CC3)c3ccccc32)c1 | 0 | 71 | 0 | 0 | 0 | 0 | 62 | 0
COn1cnnc1-c1ccccc1 | 0 | 47 | 0 | 0 | 0 | 0 | 0 | -
COc1ccc(NC(=O)C2CCCN2S(=O)(=O)c2ccc(Cl)cc2)cc1 (stereo not drawn) | 0 | 0 | 0 | 0 | 0 | 0 | - | -
CC(C)NC(=O)C(C)Oc1ccc(S(=O)(=O)NCc2ccc3c(c2)OCO3)cc1 (stereo not drawn) | 0 | 0 | 0 | 0 | 0 | 0 | - | -
CCc1nc2c(OCc3ccc(C(=O)N(C)C)cc3)cccn2c1N(C)C(=O)c1ccc(C)cc1 | - | - | - | 0 | 0 | - | - | -
COc1ccc(C(=O)C(=O)N2CCN(c3ccccc3F)CC2)cc1 | - | - | - | 0 | 0 | - | - | -
CC(c1ccccc1)N(C)C(=O)CSc1nnc(C2CC2)n1C1CC1 (stereo not drawn) | - | 0 | - | 0 | 0 | 0 | - | -
COc1ccc(NS(=O)(=O)c2ccc(S(=O)(=O)N(C)C)cc2)cc1S(N)(=O)=O | 0 | 77 | 0 | 0 | 0 | 0 | 0 | 0
CCN(CC(=O)Nc1c(F)cccc1F)C(=O)CCNS(=O)(=O)c1ccc(C)c(C)c1 | 0 | 49 | - | 0 | 0 | 0 | 0 | 0
CCOC(=O)N(C)C[C@H]1OCc2cnnn2CCCC(=O)N([C@@H](C)CO)C[C@H]1C | - | - | - | 0 | 0 | - | - | -
C[n+]1cccc(C(=O)NNC(=O)C23CC4CC(CC(C4)C2)C3)c1 | 0 | 82 | 0 | 0 | 0 | 0 | 69 | 0
CN1CCc2c(sc3c2C(=O)NC(c2ccc(-c4ccc(Cl)cc4)o2)N3)C1 (stereo not drawn) | 0 | 0 | 0 | 0 | 0 | 0 | - | -
CCn1c2ccccc2c(=O)c2ccccc21 | 0 | 64 | 0 | 0 | 0 | 0 | 0 | -
